Experimental data collected from several papers.
Protocols differ between the studies behind these lines.
Route: intravenous

The clearance of Cc1cc(C)nc(Nc2ncc(C(=O)NCCc3c(C)[nH]c4ccccc34)cn2)c1 is reported as 81 mL/min/kg (Sprague-Dawley rat, plasma).
CCCC[C@@H]1NC(=O)[C@H](Cc2ccc(O)cc2)NC(=O)[C@@H]2CCCN2C(=O)[C@H](CC(=O)O)NC(=O)[C@H](C)NC(=O)[C@H](Cc2ccccc2)NC(=O)[C@@H]2CSCCC(=O)N3CN(CN(C3)C(=O)CCSC[C@@H](C(=O)N[C@@H](C)C(N)=O)NC1=O)C(=O)CCSC[C@H](NC(=O)[C@H](C)NC(C)=O)C(=O)N[C@@H]([C@@H](C)CC)C(=O)N[C@@H](CCC(=O)O)C(=O)N[C@@H](CCC(=O)O)C(=O)N[C@H](CCCCNC(=O)CCc1cn(CCOCCOCCOCCN(CCOCCOCCOCCC(=O)N[C@H]3CSCCC(=O)N4CN5CN(C4)C(=O)CCSC[C@H](NC(=O)[C@@H](CC(=O)O)NC(=O)[C@H](Cc4cccc6ccccc46)NC(=O)[C@@H]4CCCN4C3=O)C(=O)N[C@@H](CCSC)C(=O)N[C@@H](CCCCNC(=N)N)C(=O)N[C@@H](CC(=O)O)C(=O)N[C@@H](Cc3c[nH]c4ccccc34)C(=O)N[C@@H](CO)C(=O)N[C@@H]([C@@H](C)O)C(=O)N3CCC[C@H]3C(=O)N3C[C@H](O)C[C@H]3C(=O)N[C@@H](Cc3c[nH]c4ccccc34)C(=O)N[C@H](C(N)=O)CSCCC5=O)CCOCCOCCOCCn3cc(CCC(=O)NCCCC[C@H]4NC(=O)[C@H](CCC(=O)O)NC(=O)[C@H](CCC(=O)O)NC(=O)[C@H]([C@@H](C)CC)NC(=O)[C@@H](NC(=O)[C@H](C)NC(C)=O)CSCCC(=O)N5CN6CN(C5)C(=O)CCSC[C@H](NC(=O)[C@H](Cc5ccc(O)cc5)NC(=O)[C@H](CCC(N)=O)NC4=O)C(=O)N[C@@H](Cc4ccccc4)C(=O)N[C@@H](C)C(=O)N[C@@H](CC(=O)O)C(=O)N4CCC[C@H]4C(=O)N[C@@H](Cc4ccc(O)cc4)C(=O)N[C@@H](CCCC)C(=O)N[C@H](C(=O)N[C@@H](C)C(N)=O)CSCCC6=O)nn3)nn1)C(=O)N[C@@H](CCC(N)=O)C(=O)N[C@@H](Cc1ccc(O)cc1)C(=O)N2 has a clearance of 9.8 mL/min/kg (rat, plasma; 2 mg/kg).
For C[C@H](C(=O)N[C@H]1COc2ccccc2[C@@H]1S(C)(=O)=O)c1ccc(F)cc1, the clearance was 10 mL/min/kg (male Sprague-Dawley rat, plasma; 0.5 mg/kg).
With CCCC[C@@H]1NC(=O)[C@H](Cc2ccc(O)cc2)NC(=O)[C@@H]2CCCN2C(=O)[C@H](CC(=O)O)NC(=O)[C@H](C)NC(=O)[C@H](Cc2ccccc2)NC(=O)[C@@H]2CSCCC(=O)N3CN(CN(C3)C(=O)CCSC[C@H](NC(C)=O)C(=O)N[C@@H](CC(C)(C)C)C(=O)N[C@@H](CCC(=O)O)C(=O)N[C@@H](CCC(=O)O)C(=O)N[C@H](CCCCNC(=O)CCc3cn(CCOCCOCCOCCN(CCOCCOCCOCCC(=O)N[C@H]4CSCCC(=O)N5CN6CN(C5)C(=O)CCSC[C@H](NC(=O)[C@@H](CC(=O)O)NC(=O)[C@H](Cc5cccc7ccccc57)NC(=O)[C@@H]5CCCN5C4=O)C(=O)N[C@@H](CCSC)C(=O)N[C@@H](CCCCNC(=N)N)C(=O)N[C@@H](CC(=O)O)C(=O)N[C@@H](Cc4c[nH]c5ccccc45)C(=O)N[C@@H](CO)C(=O)N[C@@H]([C@@H](C)O)C(=O)N4CCC[C@H]4C(=O)N4C[C@H](O)C[C@H]4C(=O)N[C@@H](Cc4c[nH]c5ccccc45)C(=O)N[C@H](C(N)=O)CSCCC6=O)CCOCCOCCOCCn4cc(CCC(=O)NCCCC[C@H]5NC(=O)[C@H](CCC(=O)O)NC(=O)[C@H](CCC(=O)O)NC(=O)[C@H](CC(C)(C)C)NC(=O)[C@@H](NC(C)=O)CSCCC(=O)N6CN7CN(C6)C(=O)CCSC[C@H](NC(=O)[C@H](Cc6ccc(O)cc6)NC(=O)[C@@H]6CCCN6C5=O)C(=O)N[C@@H](Cc5ccccc5)C(=O)N[C@@H](C)C(=O)N[C@@H](CC(=O)O)C(=O)N5CCC[C@H]5C(=O)N[C@@H](Cc5ccc(O)cc5)C(=O)N[C@@H](CCCC)C(=O)N[C@H](C(N)=O)CSCCC7=O)nn4)nn3)C(=O)N3CCC[C@H]3C(=O)N[C@@H](Cc3ccc(O)cc3)C(=O)N2)C(=O)CCSC[C@@H](C(N)=O)NC1=O the clearance was 11 mL/min/kg (rat, plasma; 2 mg/kg).
Cn1cnc(Cn2c(=O)[nH]/c(=N\c3cc4cn(C)nc4cc3Cl)n(Cc3cc(F)c(F)cc3F)c2=O)n1 has a clearance of 1.03 mL/min/kg (male Sprague-Dawley rat, plasma; 5 mg/kg).
O=C1c2cc(COc3ccccc3)nn2CCC1c1ccc(F)cc1 (stereo not drawn) has a clearance of 120 mL/min/kg (male Sprague-Dawley rat, plasma; 0.2 mg/kg).
CN(C)C(=O)Oc1cc(OC(=O)N(C)C)cc(-c2cc3ccc(O)cc3o2)c1 gave a clearance of 140 mL/min/kg (male rat, plasma; 5 mg/kg).
The renal clearance of O=C(O)CCCO is reported as 1.89 mL/min/kg (male Sprague-Dawley rat, urine; 600 mg/kg).
CCCC[C@@H]1NC(=O)[C@H](Cc2ccc(O)cc2)NC(=O)[C@@H]2CCCN2C(=O)[C@H](CC(=O)O)NC(=O)[C@H](C)NC(=O)[C@H](Cc2ccccc2)NC(=O)[C@@H]2CSCCC(=O)N3CN(CN(C3)C(=O)CCSC[C@@H](C(=O)N[C@@H](CNC(=O)CCc3cn(CCOCCOCCOCCN(CCOCCOCCOCCC(=O)N[C@H]4CSCCC(=O)N5CN6CN(C5)C(=O)CCSC[C@H](NC(=O)[C@@H](CC(=O)O)NC(=O)[C@H](Cc5cccc7ccccc57)NC(=O)[C@@H]5CCCN5C4=O)C(=O)N[C@@H](CCSC)C(=O)N[C@@H](CCCCNC(=N)N)C(=O)N[C@@H](CC(=O)O)C(=O)N[C@@H](Cc4c[nH]c5ccccc45)C(=O)N[C@@H](CO)C(=O)N[C@@H]([C@@H](C)O)C(=O)N4CCC[C@H]4C(=O)N4C[C@H](O)C[C@H]4C(=O)N[C@@H](Cc4c[nH]c5ccccc45)C(=O)N[C@H](C(N)=O)CSCCC6=O)CCOCCOCCOCCn4cc(CCC(=O)NC[C@H](NC(=O)[C@@H]5CSCCC(=O)N6CN7CN(C6)C(=O)CCSC[C@H](NC(=O)[C@H](Cc6ccc(O)cc6)NC(=O)[C@@H]6CCCN6C(=O)[C@@H](C)NC(=O)[C@H](CCC(=O)O)NC(=O)[C@@H]6CCCN6C(=O)[C@H](CC(C)(C)C)NC(=O)[C@@H](NC(C)=O)CSCCC7=O)C(=O)N[C@@H](Cc6ccccc6)C(=O)N[C@@H](C)C(=O)N[C@@H](CC(=O)O)C(=O)N6CCC[C@H]6C(=O)N[C@@H](Cc6ccc(O)cc6)C(=O)N[C@@H](CCCC)C(=O)N5)C(N)=O)nn4)nn3)C(N)=O)NC1=O)C(=O)CCSC[C@H](NC(C)=O)C(=O)N[C@@H](CC(C)(C)C)C(=O)N1CCC[C@H]1C(=O)N[C@@H](CCC(=O)O)C(=O)N[C@H](C)C(=O)N1CCC[C@H]1C(=O)N[C@@H](Cc1ccc(O)cc1)C(=O)N2 has a clearance of 8.7 mL/min/kg (rat, plasma; 2 mg/kg).
The clearance of N=c1c2c(-c3ccccc3)c(-c3ccccc3)n(Cc3ccccc3)c2ncn1[C@H]1CC[C@H](O)CC1 is reported as 19.6 mL/min/kg (male Sprague-Dawley rat, plasma; 2 mg/kg, single dose).
The clearance of [2H]C([2H])(c1cc(F)c(F)cc1F)n1c(=O)n(Cc2ncn(C)n2)c(=O)[nH]/c1=N\c1cc2cn(C)nc2cc1Cl is reported as 1.11 mL/min/kg (male Sprague-Dawley rat, plasma; 5 mg/kg).
For CCCCCCCC(=O)N[C@@H](CCCCN)C(=O)N[C@@H](CCCCN)C(=O)N[C@@H](C)C(=O)N[C@@H](CC(C)C)C(=O)N[C@@H](CCCCN)C(=O)N[C@@H](CC(C)C)C(=O)N[C@@H](C)C(=O)N[C@@H](CCCCN)C(=O)N[C@@H](CCCCN)C(=O)N1CCC[C@H]1C(=O)N[C@@H](CC(C)C)C(=O)N[C@@H](CCCCN)C(=O)N[C@@H](CC(C)C)C(=O)N[C@@H](CC(C)C)C(=O)N[C@@H](CCCCN)C(N)=O, the clearance was 192 mL/min/kg (male Sprague-Dawley rat, blood; 3 mg/kg, infusion).
